Data as given in ChEMBL document CHEMBL3792332, “Novel chromone and xanthone derivatives: Synthesis and ROS/RNS scavenging activities” (Eur J Med Chem, 2016).

Key:
Type in all cases: physicochemical
[1] = Antioxidant activity assessed as inhibition of peroxynitrite induced oxidation of the non-fluorescent dihydrorhodamine 123 to the fluorescent rhodamine 123 after 2 mins by fluorimetric method; settings: for inhibition (INH): 2 min
Method in brief: (§1)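 Peroxynitrite (synthesized in-house) oxidizes DHR to rhodamine 123; fluorescence read after 2 min at 37 °C. Compounds in DMSO at final 0.156–5 μM. A parallel set was run with 25 mM NaHCO3 to mimic physiological CO2. IC50 from inhibition curves, 5–7 concentrations in triplicate, ≥4 independent experiments.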

[2] = Antioxidant activity assessed as inhibition of NO-induced oxidation of non-fluorescent DAF-2 to the fluorescent triazolofluorescein after 30 mins by fluorimetric method; settings: for inhibition (INH): 0.5 h
Method in brief: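 •NO released from NOC-5; oxidation of DAF-2 to DAF-2T read fluorimetrically (ex 485/em 528 nm) after 30 min at 37 °C. Compounds in DMSO at final 0.25–8 μM. IC50 derived from % inhibition vs concentration curves, 5–7 concentrations in triplicate, at least four independent experiments.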

[3] = Antioxidant activity assessed as inhibition of superoxide induced reduction of NBT measured for 2 mins by UV-visible spectrophotometric method; settings: for inhibition (INH): 2 min
Method in brief: (§2)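 Superoxide produced by the NADH/PMS/O2 system at room temperature. NBT reduction followed at 560 nm over 2 min. Compounds in DMSO at final 25–200 μM. IC50 from % inhibition vs concentration curves, at least four independent experiments in triplicate. The single-concentration line is % inhibition at the top concentration.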

[4] = Antioxidant activity assessed as inhibition of peroxynitrite induced oxidation of the non-fluorescent dihydrorhodamine 123 to the fluorescent rhodamine-123 in presence of NaHCO3 after 2 mins by fluorimetric method; method in brief: as §1
[5] = Antioxidant activity assessed as inhibition of H2O2 induced lucigenin oxidation at 1000 uM at 37 degC
Method in brief: (§3)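 H2O2 scavenging by chemiluminescence: H2O2-induced lucigenin oxidation, signal recorded immediately after the plate enters the reader. Compounds in DMSO at final 31.25–1000 μM, 37 °C. IC50 from % inhibition vs concentration curves (5–7 concentrations in triplicate, at least four independent experiments). Single-concentration line gives % effect at the top concentration. Quercetin as positive control.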

[6] = Antioxidant activity assessed as inhibition of HOCl-induced oxidation of DHR to rhodamine 123 at 37 degC by fluorimetric method
Method in brief: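 HOCl made daily by adjusting 1% NaOCl to pH 6.2 with 10% H2SO4. HOCl-induced DHR oxidation to rhodamine 123 read immediately at ex 480/em 528 nm, 37 °C. Compounds in ethanol, final 6.25–400 μM. IC50 from inhibition curves, 5–7 concentrations in triplicate, ≥4 independent experiments.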

[7] = Antioxidant activity assessed as inhibition of singlet oxygen induced oxidation of non-fluorescent DHR to fluorescent rhodamine 123 at 37 degC measured after 30 mins by fluorimetric method; settings: for inhibition (INH): 0.5 h
Method in brief: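 Singlet oxygen generated by thermal decomposition of NDPO2 at 37 °C. DHR oxidation to rhodamine 123 read fluorimetrically after 30 min incubation. Compounds in DMSO, final 0.3125–20 μM for chromones and 0.625–80 μM for xanthones. IC50 from % inhibition curves, 5–7 concentrations in triplicate, ≥4 independent experiments.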

[8] = Antioxidant activity assessed as inhibition of H2O2 induced lucigenin oxidation at 37 degC; method in brief: as §3
[9] = Antioxidant activity assessed as inhibition of superoxide induced reduction of NBT measured for 2 mins at 200 uM by UV-visible spectrophotometric method; method in brief: as §2

IC50 [1] [µM] | inhibition (INH) [1] | IC50 [2] [µM] | inhibition (INH) [2] | inhibition (INH) [3] | IC50 ([3]; read-out: IC50) [µM] | IC50 [4] [µM] | inhibition (INH) [5] [%] | IC50 [6] [µM] | inhibition (INH) [6] | IC50 [7] [µM] | inhibition (INH) [7] | IC50 [8] [µM] | inhibition (INH) [8] | IC50 [3] | inhibition (INH) [9] [%] | Structure (SMILES)
0.51 | Dose-dependent effect | 1.99 | Dose-dependent effect | Dose-dependent effect | 55 | 0.35 | 12 | 158 | Dose-dependent effect | 4.4 | Dose-dependent effect |  |  |  |  | O=c1c2ccccc2oc2cccc(-c3ccc(O)c(O)c3)c12
0.57 | Dose-dependent effect | 1.5 | Dose-dependent effect | Dose-dependent effect | 80 | 0.56 |  | 96 | Dose-dependent effect | 10 | Dose-dependent effect | 658 | Dose-dependent effect |  |  | O=c1c2c(O)cccc2oc2cccc(-c3ccc(O)c(O)c3)c12
0.39 | Dose-dependent effect | 1.08 | Dose-dependent effect | Dose-dependent effect | 61 | 0.66 |  | 31 | Dose-dependent effect | 7.3 | Dose-dependent effect | 518 | Dose-dependent effect |  |  | O=c1c2ccc(O)cc2oc2cccc(-c3ccc(O)c(O)c3)c12
0.33 | Dose-dependent effect | 0.82 | Dose-dependent effect |  |  | 0.34 |  | 32 | Dose-dependent effect | 1.3 | Dose-dependent effect | 143 | Dose-dependent effect | ND(Insoluble) |  | O=c1cc(/C=C/C=C/c2ccc(O)c(O)c2)oc2ccccc12
0.29 | Dose-dependent effect | 1.42 | Dose-dependent effect |  |  | 0.3 |  | 17 | Dose-dependent effect | 1.6 | Dose-dependent effect | 121 | Dose-dependent effect |  | 36 | O=c1cc(/C=C/C=C/c2ccc(O)c(O)c2)oc2cc(O)ccc12
0.34 | Dose-dependent effect | 1.23 | Dose-dependent effect |  |  | 0.4 |  | 94 | Dose-dependent effect | 1.1 | Dose-dependent effect | 125 | Dose-dependent effect | ND(Insoluble) |  | O=c1cc(/C=C/C=C/c2ccc(O)c(O)c2)oc2cccc(O)c12

Structure (SMILES) | IC50 [1] [µM] | inhibition (INH) [1] | IC50 [2] [µM] | inhibition (INH) [2] | inhibition (INH) [3] | IC50 ([3]; read-out: IC50) [µM] | IC50 [4] [µM] | inhibition (INH) [5] [%] | IC50 [6] [µM] | inhibition (INH) [6] | IC50 [7] [µM] | inhibition (INH) [7] | IC50 [8] [µM] | inhibition (INH) [8] | IC50 [3] | inhibition (INH) [9] [%]
O=c1c(O)c(-c2ccc(O)c(O)c2)oc2cc(O)cc(O)c12 [QUERCETIN] | 0.45 |  | 0.77 |  |  | 60 | 0.68 |  | 2.4 |  | 1.5 |  | 1340 |  |  | 
